Test results: ChEMBL document CHEMBL2331327, “Bioactive abietane and ent-kaurane diterpenoids from Isodon tenuifolius” (J Nat Prod, 2013)
Residues, ends and D or L forms follow the SMILES beside them. *: point of attachment. Cbz = O=C(OCc1ccccc1)*

What was measured:
SMMC-7721 = assay: Cytotoxicity against human SMMC7721 cells assessed as inhibition of cell viability after 48 hrs by MTT assay; type: functional, cell-based; settings: SMMC-7721, 48 h
Outline: (§1)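 Cells grown in RPMI-1640 or DMEM with 10% FBS, 37 °C, 5% CO2. Adherent lines seeded at 1 × 10^5 cells/mL and allowed 12 h to attach; suspension cells seeded just before dosing. Compounds tested at various concentrations in triplicate for 48 h; cisplatin and paclitaxel as positive controls. MTT added for 4 h at 37 °C, then lysis in 20% SDS−50% DMF and OD read at 595 nm. IC50 by Reed and Muench method.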

MCF7 = assay: Cytotoxicity against human MCF7 cells assessed as inhibition of cell viability after 48 hrs by MTT assay; type: functional, cell-based; settings: MCF7, 48 h; outline: as §1
SW480 = assay: Cytotoxicity against human SW480 cells assessed as inhibition of cell viability after 48 hrs by MTT assay; type: functional, cell-based; settings: SW480, 48 h; outline: as §1
RAW264.7 [1] = assay: Inhibition of nitric oxide production in LPS-stimulated mouse RAW264.7 cells measured after 18 hrs by Griess reagent based multilabel plate reader analysis; type: functional, cell-based; settings: RAW264.7, 18 h
Outline: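 RAW264.7 macrophages in RPMI 1640 with 10% FBS at 2 × 10^5 cells/well, preincubated 24 h at 37 °C, 5% CO2. Then 18 h with 1 μg/mL LPS plus serial dilutions of compound (DMSO stock diluted in medium; top concentration 25 μM). Supernatant mixed 1:1 with Griess reagent, 5 min, absorbance at 570 nm, in triplicate. MG-132 as positive control.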

HL-60 = assay: Cytotoxicity against human HL60 cells assessed as inhibition of cell viability after 48 hrs by MTT assay; type: functional, cell-based; settings: HL-60, 48 h; outline: as §1
RAW264.7 [2] = assay: Cytotoxicity against mouse RAW264.7 cells assessed as inhibition of cell viability after 18 hrs by MTS assay; type: cell-based; settings: raw264.7, 18 h
Outline: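 RAW264.7 cells seeded at 2 × 10^5 cells/well and preincubated 24 h, then exposed to compounds (DMSO solutions) at given concentrations for 18 h. MTS added for 4 h and absorbance read at 490 nm. Viability expressed relative to untreated cells as 100%.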

A549 = assay: Cytotoxicity against human A549 cells assessed as inhibition of cell viability after 48 hrs by MTT assay; type: functional, cell-based; settings: A549, 48 h; outline: as §1

Structure (SMILES)	IC50 (RAW264.7 [1]) [µM]	IC50 (SMMC-7721) [µM]	IC50 (MCF7) [µM]	IC50 (SW480) [µM]	IC50 (HL-60) [µM]	Activity (RAW264.7 [2])	IC50 (A549) [µM]
CC(C)c1cc2c3c(c1)[C@H](O)C[C@H]1[C@](C)(CO)CC[C@H](O2)[C@]31C [ISOABIETENIN A]	> 25	> 10	> 10	> 10	> 10	Non-toxic	> 10
CC(C)[C@@]1(O)CC(=O)C2=C(C1)[C@H](O)C[C@H]1[C@](C)(CO)CCC[C@]21C [ISOABIETENIN B]	> 25	> 10	> 10	> 10	> 10	Non-toxic	> 10
CC(C)C[C@@H](C=O)NC(=O)[C@H](CC(C)C)NC(=O)[C@H](CC(C)C)NC(=O)OCc1ccccc1 [MG-132] (Cbz-Leu-Leu-Leu-aldehyde)	0.15						
CC(=O)O[C@H]1C(=O)[C@@]2(C)[C@H]([C@H](OC(=O)c3ccccc3)[C@]3(O)C[C@H](OC(=O)[C@H](O)[C@@H](NC(=O)c4ccccc4)c4ccccc4)C(C)=C1C3(C)C)[C@]1(OC(C)=O)CO[C@@H]1C[C@@H]2O [PACLITAXEL]		< 0.008	< 0.008	0.15	< 0.008		< 0.008
C=C1C(=O)[C@@]23CC[C@@H]4C(C)(C)[C@H](O)CC[C@@]4(C)[C@@H]2[C@@H](O)C[C@@H]1C3 [TENUIFOLIN A]	6.9	7.4	> 10	> 10	4.7	Non-toxic	> 10
C=C1[C@@H]2C[C@H](O)[C@H]3[C@]4(C)CC[C@H](O)C(C)(C)[C@H]4CC[C@]3(C2)[C@@H]1O [TENUIFOLIN B]	> 25	> 10	> 10	> 10	> 10	Non-toxic	> 10
C=C1[C@@H]2C[C@H](O)[C@H]3[C@]4(C)CC[C@H](O)C(C)(C)[C@H]4C(=O)C[C@]3(C2)[C@@H]1O [TENUIFOLIN E]	> 25	> 10	> 10	> 10	> 10	Non-toxic	> 10
C=C1C(=O)[C@@]23CC(=O)[C@@H]4C(C)(C)[C@@H](OC(C)=O)CC[C@@]4(C)[C@@H]2[C@@H](O)[C@H](O)[C@@H]1C3 [TENUIFOLIN J]	8.8	6.3	> 10	> 10	3.8	Non-toxic	> 10
COC[C@@H]1C(=O)[C@]23C[C@H]1C[C@H](OC(C)=O)[C@H]2[C@@]1(C)[C@H](C(=O)[C@@H]3O)C(C)(C)[C@@H](O)C[C@@H]1O [TENUIFOLIN L]	> 25	> 10	> 10	> 10	> 10	Non-toxic	> 10

Continued, in another order:

IC50 (RAW264.7 [1]) [µM]	Structure (SMILES)	IC50 (SMMC-7721) [µM]	IC50 (MCF7) [µM]	IC50 (SW480) [µM]	IC50 (HL-60) [µM]	Activity (RAW264.7 [2])	IC50 (A549) [µM]
3.8	C=C1C(=O)[C@]23C[C@H]1C[C@H](OC(C)=O)[C@H]2[C@]1(C)[C@@H](OC(C)=O)C[C@H](O)C(C)(C)[C@H]1C[C@@H]3OC(C)=O [ADENANTHIN C]	3.2	4.8	5.1	1.8	Non-toxic	> 10
> 25	C=C1[C@@H]2C[C@H](O)[C@H]3[C@@]4(C)[C@H](C[C@H](OC(C)=O)[C@]3(C2)[C@@H]1O)C(C)(C)[C@@H](OC(C)=O)C[C@@H]4O [ADENANTHIN E]	> 10	> 10	> 10	> 10	Non-toxic	> 10
> 25	C=C1[C@@H]2C[C@H](OC(C)=O)[C@H]3[C@]4(C)[C@@H](OC(C)=O)C[C@H](O)C(C)(C)[C@H]4C(=O)[C@H](OC(C)=O)[C@]3(C2)[C@@H]1O [ADENANTHIN J]	> 10	> 10	> 10	> 10	Non-toxic	> 10
5.7	C=C1C(=O)[C@@]23CC(=O)[C@@H]4C(C)(C)[C@@H](OC(C)=O)C[C@H](O)[C@@]4(C)[C@@H]2[C@@H](O)C[C@@H]1C3 [INFLEXARABDONIN E]	2.2	4.8	4.6	1.7	Non-toxic	6.8
10.8	C=C(C=O)[C@H]1C[C@@H](OC(C)=O)[C@H]2[C@@](O)(C1)[C@H](OC(C)=O)C(=O)[C@H]1C(C)(C)[C@H](O)C[C@@H](OC(C)=O)[C@@]12C [ISOABIETENIN C]	> 10	> 10	> 10	4.7	Non-toxic	> 10
> 25	C=C1[C@@H]2C[C@H](OC(C)=O)[C@@H]3[C@](C2)(C(=O)C[C@@H]2C(C)(C)[C@@H](O)C[C@H](OC(C)=O)[C@]23C)[C@@H]1OC(C)=O [TENUIFOLIN C]	> 10	> 10	> 10	> 10	Non-toxic	> 10
> 25	C=C1[C@@H]2C[C@H](OC(C)=O)[C@H]3[C@]4(C)[C@@H](OC(C)=O)C[C@H](O)C(C)(C)[C@H]4C[C@H](O)[C@]3(C2)[C@@H]1O [TENUIFOLIN D]	> 10	> 10	> 10	> 10	Non-toxic	> 10
> 25	C=C1[C@@H]2C[C@H](O)[C@@H]3[C@@](CC(=O)[C@@H]4C(C)(C)[C@@H](O)C[C@H](OC(C)=O)[C@]43C)(C2)[C@@H]1O [TENUIFOLIN F]	> 10	> 10	> 10	> 10	Non-toxic	> 10
> 25	C=C1[C@@H]2C[C@H](OC(C)=O)[C@@H]3[C@@](CC(=O)[C@@H]4C(C)(C)[C@@H](O)C[C@H](O)[C@]43C)(C2)[C@@H]1O [TENUIFOLIN G]	> 10	> 10	> 10	> 10	Non-toxic	> 10
> 25	C=C1[C@@H]2CC(=O)[C@@H]3[C@@](CC(=O)[C@@H]4C(C)(C)[C@@H](O)C[C@H](OC(C)=O)[C@]43C)(C2)[C@@H]1O [TENUIFOLIN H]	> 10	> 10	> 10	> 10	Non-toxic	> 10
5.8	C=C1C(=O)[C@@]23CC(=O)[C@@H]4C(C)(C)[C@@H](O)C[C@H](O)[C@@]4(C)[C@@H]2[C@@H](OC(C)=O)C[C@@H]1C3 [TENUIFOLIN I]	1.9	3	4.3	0.8	Non-toxic	4.5
> 25	COC[C@H]1C(=O)[C@]23C[C@H]1C[C@H](OC(C)=O)[C@H]2[C@]1(C)[C@@H](OC(C)=O)C[C@H](O)C(C)(C)[C@H]1C(=O)[C@@H]3O [TENUIFOLIN M]	> 10	> 10	> 10	4.4	Non-toxic	> 10
